ChEMBL document CHEMBL5108057, “Development of MAO-A and 5-HT2AR Dual Inhibitors with Improved Antidepressant Activity” (J Med Chem, 2022)
Active and inactive are the calls of the source. The calls are words filed in the database; no cut-off is given here.

Experiments:
[1] = AUC(0 to 24 hrs) in Sprague-Dawley rat at 2 mg/kg, iv measured upto 1440 mins by LC-MS/MS analysis; type: ADME, organism-based; parameters: dose 2 mg/kg, time < 1440 min, route iv; details: in vivo
[2] = Tmax in Sprague-Dawley rat at 2 mg/kg, iv measured upto 1440 mins by LC-MS/MS analysis; type: ADME, organism-based; details: in vivo
[3] = AUC(0 to infinity) in Sprague-Dawley rat at 10 mg/kg, IG measured upto 1440 mins by LC-MS/MS analysis; type: ADME, organism-based; parameters: time < 1440 min, dose 10 mg/kg, route ig; details: in vivo, po
Mus musculus [4] = assay: Antidepressant activity in reserpine-induced ICR mouse model assessed as increase the number of rearing at 10 to 20 mg/kg pretreated with reserpine for 3 days followed by compound addition on day 4 to 10 by open field test; type: functional, organism-based; details: dose 10-20 mg/kg, time 6.0 day
How it was run: (§1)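 Body weight was recorded daily. OFT: 5 min session scoring distance, speed, rearing and dejection. FST and TST: 6 min, with immobility scored over the last 4 min. Mean ± SD, n = 6; one-way ANOVA and t-test.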

Mus musculus [5] = assay: Antidepressant activity in reserpine-induced ICR mouse model assessed as improvement in depression like behavior at 10 mg/kg pretreated with reserpine for 3 days followed by compound addition for 1 week by open field test; type: functional, organism-based; details: time 1.0 weeks; how it was run: as §1
Mus musculus [6] = assay: Antidepressant activity in reserpine-induced ICR mouse model assessed as increase in movement speed at 10 to 20 mg/kg pretreated with reserpine for 3 days followed by compound addition for 1 week by open field test; type: functional, organism-based; details: dose 10-20 mg/kg, time 1.0 weeks; how it was run: as §1
Hippocampus = assay: Antidepressant activity in mouse hippocampal tissue assessed as reduction in neuronal cell damage at 10 to 20 mg/kg by H and E staining based assay; type: functional, organism-based; details: dose 10-20 mg/kg
How it was run: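 Mice given compound at 10 or 20 mg/kg, with fluoxetine 20 mg/kg as comparator. Paraffin tissue sections of 4 μm were cut. Staining: hematoxylin 5 min, 75% HCl-ethanol differentiation 30 s, eosin 2 min. Organs (liver, kidney, lung, heart, spleen) examined at ×400; hippocampus (CA1, CA3, DG) at ×200.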

Mus musculus [7] = assay: Antidepressant activity in chronic unpredictable mild stress ICR mouse model assessed as reduction in depression-like behavior at 10 mg/kg administered for 2 weeks by open field test; type: functional, organism-based
How it was run: (§2)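 ICR mice received CUMS for 4 weeks: 11 stressors given randomly twice daily, 42 days in total. OFT: 5 min session scoring distance, speed, rearing and dejection. FST/TST: 6 min, with immobility scored over the last 4 min. Sucrose preference test was also run. Mean ± SD, n = 6.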

[8] = Bioavailability in Sprague-Dawley rat at 2 mg/kg, iv measured upto 1440 mins by LC-MS/MS analysis; type: ADME, organism-based; details: in vivo
Mus musculus [9] = assay: Antidepressant activity in chronic unpredictable mild stress ICR mouse model assessed as increase in gluco-phagy at 10 to 20 mg/kg measured after 2 weeks by sugar preference test; type: functional, organism-based; details: dose 10-20 mg/kg; how it was run: as §2
Mus musculus [10] = assay: Antidepressant activity in reserpine-induced ICR mouse model assessed as increase in total distance traveled at 10 to 20 mg/kg pretreated with reserpine for 3 days followed by compound addition for 1 week by open field test; type: functional, organism-based; details: dose 10-20 mg/kg, time 1.0 weeks; how it was run: as §1
Mus musculus [11] = assay: Antidepressant activity in reserpine-induced ICR mouse model assessed as reduction in immobility time at 10 to 20 mg/kg pretreated with reserpine for 3 days followed by compound addition on day 4 to 10 by tail suspension test; type: functional, organism-based; details: dose 10-20 mg/kg, time 6.0 day; how it was run: as §1
Mus musculus [12] = assay: Antidepressant activity in reserpine-induced ICR mouse model assessed as reduction in weight loss at 10 to 20 mg/kg pretreated with reserpine for 3 days followed by compound addition on 4 to 10 days; type: functional, organism-based; details: dose 10-20 mg/kg, time 6.0 day; how it was run: as §1
[13] = Tmax in Sprague-Dawley rat at 10 mg/kg, IG measured upto 1440 mins by LC-MS/MS analysis; type: ADME, organism-based; details: in vivo, po
Danio rerio [14] = organism: Danio rerio; assay: Antidepressant activity in reserpine-induced zebrafish AB depression model assessed as decrease in immobility time at 0.1 to 1 uM pretreated for 40 mins with reserpine followed by compound addition and measured for 7 days by open field test; type: functional, organism-based; details: dose 0.1-1 µM, time 7.0 day
How it was run: (§3)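 Zebrafish were exposed to 10 mg/L reserpine for 40 min. Compound (0.1, 0.5, 1 μM) or fluoxetine (1 μM) was given 24 h later for 7 days. Fish kept at 28.5 °C on a 14 h light/10 h dark cycle. Open-field and novel tank tests were video-tracked for distance, velocity, immobility and time in the top. Mean ± SD, n = 6.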

Mus musculus [15] = assay: Antidepressant activity in reserpine-induced mouse assessed as increase in 5-HT1AR expression at 10 to 20 mg/kg pretreated with reserpine for 3 days followed by compound addition on day 4 to 10 by Western blot analysis; type: functional, organism-based; details: dose 10-20 mg/kg, time 6.0 day
How it was run: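 Whole-brain protein was quantified by BCA and diluted to 3 mg/mL, then run on 4−20% SDS-PAGE and blotted. Primary antibody at 4 °C overnight, secondary 1 h at room temperature. 5-HT1AR and 5-HT2AR levels are relative; mean ± SD, n = 3.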

Danio rerio [16] = organism: Danio rerio; assay: Antidepressant activity in reserpine-induced zebrafish AB depression model assessed as increase in exploratory ability at 0.1 to 1 uM pretreated for 40 mins with reserpine followed by compound addition and measured for 7 days by novel tank test; type: functional, organism-based; details: dose 0.1-1 µM, time 7.0 day; how it was run: as §3
[17] = MRT infinity in Sprague-Dawley rat at 10 mg/kg, IG measured upto 1440 mins by LC-MS/MS analysis; type: ADME, organism-based; details: in vivo, po
[18] = Clearance in Sprague-Dawley rat at 2 mg/kg, iv measured upto 1440 mins by LC-MS/MS analysis; type: ADME, organism-based; details: in vivo
[19] = AUC(0 to 24 hrs) in Sprague-Dawley rat at 10 mg/kg, IG measured upto 1440 mins by LC-MS/MS analysis; type: ADME, organism-based; parameters: time < 1440 min, dose 10 mg/kg, route ig; details: in vivo, po
[20] = Cmax in Sprague-Dawley rat at 2 mg/kg, iv measured upto 1440 mins by LC-MS/MS analysis; type: ADME, organism-based; parameters: time < 1440 min, dose 2 mg/kg, route iv; details: in vivo
[21] = Half life in Sprague-Dawley rat at 10 mg/kg, IG measured upto 1440 mins by LC-MS/MS analysis; type: ADME, organism-based; details: in vivo, po
[22] = Clearance in Sprague-Dawley rat at 10 mg/kg, IG measured upto 1440 mins by LC-MS/MS analysis; type: ADME, organism-based; details: in vivo, po
[23] = Cytotoxicity against human SH-SY5Y cells assessed as reduction in cell growth measured after 48 hrs by MTT assay; type: toxicity, cell-based
How it was run: (§4)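 MTT assay: PC12, SH-SY5Y or L02 cells at 5.0 × 10^3 per well were grown for 24 h, treated with compound dilutions from 10 mM DMSO stocks, and cultured 48 h. MTT was then added for 4 h at 37 °C, formazan dissolved in DMSO, and absorbance read at 570 nm. Viability is relative to blank control; IC50 from three repeats. Media contained 10% FBS.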

[24] = AUC(0 to infinity) in Sprague-Dawley rat at 2 mg/kg, iv measured upto 1440 mins by LC-MS/MS analysis; type: ADME, organism-based; parameters: dose 2 mg/kg, time < 1440 min, route iv; details: in vivo
Mus musculus [25] = assay: Antidepressant activity in reserpine-induced ICR mouse model assessed as increase in mobility at 10 to 20 mg/kg pretreated with reserpine for 3 days followed by compound addition for 1 week by open field test; type: functional, organism-based; details: dose 10-20 mg/kg, time 1.0 weeks; how it was run: as §1
[26] = Half life in Sprague-Dawley rat at 2 mg/kg, iv measured upto 1440 mins by LC-MS/MS analysis; type: ADME, organism-based; details: in vivo
[27] = Cytotoxicity against human L02 cells assessed as reduction in cell growth measured after 48 hrs by MTT assay; type: toxicity, cell-based; how it was run: as §4
[28] = Cytotoxicity against rat PC-12 cells assessed as reduction in cell growth measured after 48 hrs by MTT assay; type: toxicity, cell-based; how it was run: as §4

Which AUC(0-t) at 24 h [1] does the source give for `O=C1c2ccccc2-c2nccc3cc(OCCCCCN4CCN(c5ccccc5F)CC4)cc1c23` here?
Its AUC(0-t) at 24 h is 2230 ng·h/mL.

What about the Tmax [2] of the same compound?
Its Tmax is 4.8 min.

What about the AUC(0-inf) [3] of the same compound?
Its AUC(0-inf) is 504 ng·h/mL.

And the Activity (Mus musculus [4])?
The Activity was “Active”.

And the Activity (Mus musculus [5])?
The Activity was “Active”.

And the Activity (Mus musculus [6])?
Its Activity is “Active”.

What about the Activity (Hippocampus) of the same compound?
The Activity was “Active”.

What about the Activity (Mus musculus [7]) of the same compound?
The Activity was “Active”.

What about the bioavailability [8] of the same compound?
Its bioavailability is 4.4%.

And the Activity (Mus musculus [9])?
Its Activity is “Active”.

And the Activity (Mus musculus [10])?
Its Activity is “Active”.

What about the Activity (Mus musculus [11]) of the same compound?
Its Activity is “Active”.

And the Activity (Mus musculus [12])?
The Activity was “Active”.

What about the Tmax [13] of the same compound?
The Tmax was 1.33 h.

What about the Activity (Danio rerio [14]) of the same compound?
Its Activity is “Active”.

What about the Activity (Mus musculus [15]) of the same compound?
The Activity was “Active”.

And the Activity (Danio rerio [16])?
Its Activity is “Active”.

And the MRT inf [17]?
The MRT inf was 4.94 h.

What about the clearance [18] of the same compound?
Its clearance is 14.5 mL/min/kg.

And the AUC(0-t) at 24 h [19]?
Its AUC(0-t) at 24 h is 491 ng·h/mL.

And the Cmax [20]?
The Cmax was 673 ng/mL.

What about the half-life [21] of the same compound?
Its half-life is 5.22 h.

And the CL/F [22]?
Its CL/F is 346 mL/min/kg.

And the IC50 at 48 h [23]?
Its IC50 at 48 h is > 10 µM.

And the AUC(0-inf) [24]?
Its AUC(0-inf) is 2320 ng·h/mL.

And the Activity (Mus musculus [25])?
The Activity was “Active”.

What about the half-life [26] of the same compound?
Its half-life is 6.31 h.

What about the IC50 at 48 h [27] of the same compound?
The IC50 at 48 h was > 100 µM.

What about the IC50 at 48 h [28] of the same compound?
Its IC50 at 48 h is > 10 µM.
